Assay [1] addresses 5-hydroxytryptamine receptor 7 (Rattus norvegicus, UniProt P32305). The assay can be described thus: Displacement of [3H]5CT from 5HT7 receptor in Wistar rat hyphalamic membrane. In kind it is cell membranes. For orientation: In a radioligand displacement assay an active substance lowers the binding of a labelled ligand.
The subject of assay [2] is Mus musculus. The assay can be described thus: Decrease in body temperature in Swiss Albino mouse at 5 mg/kg, ip administered 30 mins before the test measured after 90 mins relative to control. In kind it is functional. As to conditions: route intraperitoneal. In short, it runs like this: (§1)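 Male Albino Swiss mice (24-28 g) given compound ip in 1% aqueous Tween 80 (10 mL/kg); rectal temperature read at 30, 60, 90 and 120 min post-dose; Δt versus basal temperature taken at start (initial ~36.0 °C); n = 8/group; mean ± SEM.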

The test system of assay [3] is Mus musculus. Nature of the assay: Decrease in body temperature in Swiss Albino mouse at 5 mg/kg, ip administered 30 mins before the test measured after 120 mins relative to control. The note with it: route intraperitoneal. In kind it is functional. In short, it runs like this: as §1
The target in assay [4] is T1, 5-hydroxytryptamine receptor 1A (Rattus norvegicus, UniProt P19327).
T1 sequence (P19327 whole entry): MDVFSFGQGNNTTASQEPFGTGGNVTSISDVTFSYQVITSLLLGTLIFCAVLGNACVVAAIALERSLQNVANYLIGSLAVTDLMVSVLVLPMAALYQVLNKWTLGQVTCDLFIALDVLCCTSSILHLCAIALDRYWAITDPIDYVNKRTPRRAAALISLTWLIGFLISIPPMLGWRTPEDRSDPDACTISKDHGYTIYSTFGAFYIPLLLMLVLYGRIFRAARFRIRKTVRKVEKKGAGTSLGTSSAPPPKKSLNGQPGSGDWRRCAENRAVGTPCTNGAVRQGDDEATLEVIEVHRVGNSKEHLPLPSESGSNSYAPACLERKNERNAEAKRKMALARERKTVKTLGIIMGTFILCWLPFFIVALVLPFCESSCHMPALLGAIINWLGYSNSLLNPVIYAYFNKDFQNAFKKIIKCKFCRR
Nature of the assay: Displacement of [3H]8-OH-DPAT from rat brain 5HT1A receptor. In short, it runs like this: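 Rat hippocampal membranes; 1 nM [3H]-8-OH-DPAT; nonspecific binding with 10 μM 5-HT; 8–10 competitor concentrations in triplicate, ≥3 experiments; GF/B filtration, ice-cold buffer washes, scintillation counting; Ki by nonlinear regression with Cheng–Prusoff.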

The target in assay [5] is 5-hydroxytryptamine receptor 2A (Rattus norvegicus, UniProt P14842). The assay can be described thus: Displacement of [3H]ketanserin from rat brain 5HT2A receptor. The gist of the method:
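Rat brain membranes; 0.6 nM [3H]-ketanserin; nonspecific binding with 1 μM methysergide; 8–10 competitor concentrations in triplicate, ≥3 experiments; GF/B filtration, scintillation counting; Ki via Cheng–Prusoff.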

Assay [6] concerns Mus musculus. The assay can be described thus: Effect on compound induced hypothermia in Swiss Albino mouse at 10 mg/kg, ip in presence of 0.1 mg/kg WAY 100635 after 30 mins relative to control. In kind it is functional. The gist of the method:
(§2)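 Male Albino Swiss mice; WAY 100635 0.1 mg/kg sc (in distilled water) 15 min before ip compound (1% Tween 80); rectal temperature at 30 and 60 min after compound; Δt from basal; n = 8/group; mean ± SEM.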

The test system of assay [7] is Mus musculus. The assay can be described thus: Decrease in body temperature in Swiss Albino mouse at 5 mg/kg, ip administered 30 mins before the test measured after 30 mins relative to control. As to conditions: route intraperitoneal. In kind it is functional. In short, it runs like this:
as §1

For assay [8], the system named is Mus musculus. The assay can be described thus: Effect on body temperature in Swiss Albino mouse assessed as decrease at 10 mg/kg, ip after 30 mins relative to initial temperature. The note with it: route intraperitoneal. In kind it is functional. The gist of the method: as §1
In assay [9] the test system is Mus musculus. The assay can be described thus: Effect on body temperature in Swiss Albino mouse assessed as decrease at 10 mg/kg, ip after 90 mins relative to initial temperature. In kind it is functional. The note with it: route intraperitoneal. The gist of the method:
as §1

The test system of assay [10] is Mus musculus. The assay can be described thus: Decrease in body temperature in Swiss Albino mouse at 5 mg/kg, ip administered 30 mins before the test measured after 60 mins relative to control. In kind it is functional. The note with it: route intraperitoneal. In short, it runs like this: as §1
Assay [11] concerns Mus musculus. The assay can be described thus: Effect on body temperature in Swiss Albino mouse assessed as decrease at 10 mg/kg, ip after 60 mins relative to initial temperature. In kind it is functional. The note with it: route intraperitoneal. The gist of the method: as §1
Assay [12] deals with Mus musculus. Nature of the assay: Effect on compound induced hypothermia in Swiss Albino mouse at 10 mg/kg, ip in presence of 0.1 mg/kg WAY 100635 after 60 mins relative to control. In kind it is functional. The gist of the method: as §2
Assay [13] relates to Mus musculus. Nature of the assay: Effect on body temperature in Swiss Albino mouse assessed as decrease at 10 mg/kg, ip after 120 mins relative to initial temperature. As to conditions: route intraperitoneal. In kind it is functional. The gist of the method: as §1
The test system of assay [14] is Mus musculus. The assay can be described thus: Antidepressant activity in Swiss Albino mouse assessed as immobility time during final 4 mins of 6 mins session at 20 mg/kg, ip administered 30 mins before the test in forced-swimming test. In kind it is functional. The note with it: route intraperitoneal. In short, it runs like this: (§3)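 Male Albino Swiss mice (24-28 g), ip in 1% aqueous Tween 80 suspension (10 mL/kg), 30 min pretest; single glass cylinder (25 cm high, 10 cm diameter), 6 cm water at 23–25 °C for 6 min; immobility (floating, minimal head-keeping movements) timed over final 4 min; n = 9-10/group; mean ± SEM.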

Assay [15] deals with Mus musculus. Nature of the assay: Locomotor activity in Swiss Albino mouse assessed as number of crossings in 30 mins at 10 mg/kg, ip administered 30 mins before the test. As to conditions: route intraperitoneal. In kind it is functional. In short, it runs like this:
(§4)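 Male Albino Swiss mice dosed ip 30 min before test (compound in 1% Tween 80; imipramine in distilled water); individual cages with IR beam sensors, consecutive beam breaks scored as ambulatory counts during first 6 min and over a 30-min session; n = 10/group; mean ± SEM.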

The test system of assay [16] is Mus musculus. The assay can be described thus: Antidepressant activity in Swiss Albino mouse assessed as immobility time during final 4 mins of 6 mins session at 10 mg/kg, ip administered 30 mins before the test in forced-swimming test. In kind it is functional. As to conditions: route intraperitoneal. The gist of the method: as §3
Assay [17] deals with Mus musculus. Nature of the assay: Locomotor activity in Swiss Albino mouse assessed as number of crossings in 30 mins at 30 mg/kg, ip administered 30 mins before the test. The note with it: route intraperitoneal. In kind it is functional. In short, it runs like this:
as §4

Assay [18] has as its system Mus musculus. Nature of the assay: Locomotor activity in Swiss Albino mouse assessed as number of crossings in 6 mins at 30 mg/kg, ip administered 30 mins before the test. In kind it is functional. As to conditions: route intraperitoneal. In short, it runs like this: as §4
Assay [19] relates to Mus musculus. Nature of the assay: Locomotor activity in Swiss Albino mouse assessed as number of crossings in 6 mins at 10 mg/kg, ip administered 30 mins before the test. As to conditions: route intraperitoneal. In kind it is functional. In short, it runs like this:
as §4

Assay [20] concerns Mus musculus. Nature of the assay: Locomotor activity in Swiss Albino mouse assessed as number of crossings in 6 mins at 20 mg/kg, ip administered 30 mins before the test. In kind it is functional. As to conditions: route intraperitoneal. The gist of the method: as §4
In assay [21] the test system is Mus musculus. The assay can be described thus: Antidepressant activity in Swiss Albino mouse assessed as immobility time during final 4 mins of 6 mins session at 30 mg/kg, ip administered 30 mins before the test in forced-swimming test. In kind it is functional. The note with it: route intraperitoneal.

5-hydroxytryptamine receptor 2A, sequence (P14842 whole entry): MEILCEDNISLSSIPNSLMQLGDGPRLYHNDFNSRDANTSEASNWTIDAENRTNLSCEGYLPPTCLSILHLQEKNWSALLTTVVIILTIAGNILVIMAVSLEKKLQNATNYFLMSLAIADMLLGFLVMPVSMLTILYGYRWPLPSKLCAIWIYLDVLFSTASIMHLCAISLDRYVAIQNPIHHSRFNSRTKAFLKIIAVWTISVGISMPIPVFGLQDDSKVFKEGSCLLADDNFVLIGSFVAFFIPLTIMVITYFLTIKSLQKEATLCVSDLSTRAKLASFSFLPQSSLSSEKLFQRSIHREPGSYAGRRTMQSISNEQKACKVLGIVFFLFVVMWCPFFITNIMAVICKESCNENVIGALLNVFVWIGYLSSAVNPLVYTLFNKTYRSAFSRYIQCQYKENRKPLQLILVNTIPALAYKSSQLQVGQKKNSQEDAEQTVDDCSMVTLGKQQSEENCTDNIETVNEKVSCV
5-hydroxytryptamine receptor 7, sequence (P32305 whole entry): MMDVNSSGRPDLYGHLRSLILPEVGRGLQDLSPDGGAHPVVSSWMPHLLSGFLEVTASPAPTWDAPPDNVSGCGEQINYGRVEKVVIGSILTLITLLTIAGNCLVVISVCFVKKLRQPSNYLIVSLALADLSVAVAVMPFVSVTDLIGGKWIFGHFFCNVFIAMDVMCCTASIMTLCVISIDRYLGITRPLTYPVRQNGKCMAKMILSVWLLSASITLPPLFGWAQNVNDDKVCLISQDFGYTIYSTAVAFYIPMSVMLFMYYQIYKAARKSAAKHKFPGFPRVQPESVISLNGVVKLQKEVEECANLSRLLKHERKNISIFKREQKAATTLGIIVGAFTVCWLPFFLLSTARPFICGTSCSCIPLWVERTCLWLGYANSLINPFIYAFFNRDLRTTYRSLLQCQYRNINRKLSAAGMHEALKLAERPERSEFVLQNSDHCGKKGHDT

One may read the Ki as the dissociation constant of the complex between target and ligand, obtained from inhibition or displacement. Read a low Ki as a stronger hold on the target. Take `CCCOc1nc2c(c(=O)n(C)c(=O)n2C)n1CCCCN1CCN(c2cccc(Cl)c2)CC1`: the values for the Ki in assay [1], in assay [4] and in assay [5] were 0.125 µM, 0.015 µM and 0.028 µM, respectively. Also, the Activity with Mus musculus [2] is -0.6 °C; with Mus musculus [3] it was -0.2 °C; with Mus musculus [6] it was -1.4 °C; in the assay with Mus musculus [7] it was -0.7 °C; in the assay on Mus musculus [8], -1.7 °C; in the assay on Mus musculus [9], -1.1 °C. Moreover, the Activity was -0.6 °C in the assay with Mus musculus [10], -1.1 °C in the assay on Mus musculus [11], -0.9 °C with Mus musculus [12] and -1.1 °C in the assay on Mus musculus [13].
For the molecule `CN(C)CCCN1c2ccccc2CCc2ccccc21` [IMIPRAMINE], the Activity in the assay with Mus musculus [14] is 107.8 s; in the assay with Mus musculus [15], 877; in the assay on Mus musculus [16], 149.1 s; with Mus musculus [17], 602.3; in the assay on Mus musculus [18], 300.9; with Mus musculus [19], 338. Besides, the Activity with Mus musculus [20] was 314.9; in the assay with Mus musculus [21], 76.4 s.

Source of the values: ChEMBL document CHEMBL1143707, “7-Arylpiperazinylalkyl and 7-tetrahydroisoquinolinylalkyl derivatives of 8-alkoxy-purine-2,6-dione and some of their purine-2,6,8-trione analogs as 5-HT(1A), 5-HT(2A), and 5-HT(7) serotonin receptor ligands” (Bioorg Med Chem, 2007).
